Laboratory results published in the RNAGym collection of RNA variant scans (doi:10.1126/science.aae0568).
Variants at the floor of the assay were thinned out.

B1: tRNA (parent)
chain: GUUCCGUUGGCGUAAUGGUAACGCGUCUCCCUCCUAAGGAGAAGACUGCGGGUUCGAGUCCCGUACGGAACG

Variants of: B1
Assay: yeast fitness relative to wild type (ratio to wild type); higher = fitter; tRNA-Arg(CCU), competitive growth, 37 C, YPD
Outline: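 Variants of the tRNA-Arg(CCU) gene were chemically synthesised with a 3% per-site mutation rate across 69 sites and placed at the native genomic locus in Saccharomyces cerevisiae. Six parallel replicates of the pooled strains were competed in YPD at 37°C for 24 hours, and gene amplicons from the start and end populations were read by 100-nucleotide paired-end sequencing. Darwinian fitness relative to wild type was derived from changes in genotype frequencies. Genotypes required ≥ 100 starting reads, and estimates < 0.5 were set to 0.5.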
With GUUCCGUUGGCGUAAUGGUAACGAGUCUCCCUCCUAAGGAGAAGGCUGCGGGUUCGUGUCCUGUACGGAACG the yeast fitness was ≤ 0.5. With GUUCCGUUGGCGUAAUGGUAACCCGUCUCCCUCCUAAGGAGAAGACUGCGGGUCCGAGUCCCGUAUGGAACG the yeast fitness was ≤ 0.5. GUUCCGUUGGCGUAAUGGUAACCCGUCUCCCUUCUAAGGAGAAGACUGCGGGUUCGAGUCCCGUACGGAACG showed a yeast fitness of 0.544. In the case of GUUCCGUUGGCGUAAUGGUAACGAGUCUCCCUCCUAAGGAGGAGACUGCGGGUUCGAGUCCCAUACGGAACG, the yeast fitness is reported as ≤ 0.5. With GUUCCGUUGGCGUAAUGGUAACCCGUCUCCCUCCUAGGGAGAAGACUGCGGGUUCGAGUCCCGUACGGCACG the yeast fitness was 0.548. For GUUCCGUUGGCGUAAUGGUAACCCGUCUCCCUCCUAAAGAGAAGACUGCGGGUUCGAGUCCCGUACGGAACG, the yeast fitness was 0.696. For GUUCCGUUGGCGUAAUGGUAACCCGUCUCCGUCCUAAGGAGAAGACUGCGGGUUCGAGUACCGUACGGAUCG, the yeast fitness was 0.554. In the case of GUUCCGUUGGCGUAAUGGUAACGAGUCUCCCUCCUUAGGAGAAGACUGCGGGUUAGAGUCCCGUAUGGAACG, the yeast fitness is reported as ≤ 0.5. Variant GUUCCGUUGGCGUAAUGGUAACACGUCUCCCUCCUAAGGAGAAGACUGCGAGUUCGAGUCACGUAAGGAACG has a yeast fitness of 0.545. Variant GUUCCGUUGGCGUAAUGGUAACUCGUCUCCCUCCUAAGGAGAAGACUGCGGGUUCGUGUCCCGUACGGAACG has a yeast fitness of 0.614. In the case of GUUCCGUUGGCGUAAUGGUAACCCGUCUCCCUCCUAAGGAGAAGACUGCGCGUUCGAGUCCCGUACGGAACG, the yeast fitness is reported as ≤ 0.5. In the case of GUUCCGUUGGCGUAAUGGUAACACGUCUCCCUCCUAAGCAGAAGACUGCGGGUUCGAGUCCCGUACGGAACG, the yeast fitness is reported as 0.752. With GUUCCGUUGGCGUAAUGGUAACCCGUCUCCCUCCUAAGGAGUAGACUGCGGGUUCGAGUCCCGUACGGAACG the yeast fitness was 0.65. For GUUCCGUUGGCGUAAUGGUAACCCGUCUCCCUCCUAAGGAGAAGACUGCGGGUUGGAGUCCCGUACGGAACG, the yeast fitness was ≤ 0.5. In the case of GUUCCGUUGGCGUAAUGGUAACCCGUGUCCCUCCUAAGGAGAAGGCUGCGGAUUCGAGUCCCGUACGGAACG, the yeast fitness is reported as 0.57. For GUUCCGUUGGCGUAAUGGUAACCAGUCUCGCUCCUAAGGUGAAGACAGCGCGUUCGAGUCCCGUAAGGUACG, the yeast fitness was 0.525. For GUUCCGUUGGCGUAAUGGUAACGAGUCUCCCUCCUAAGGAGGAGACUGCGGGUUCGAGUCCCAAACGGAACG, the yeast fitness was ≤ 0.5. In the case of GUUCCGUUGGCGUAAUGGUAACCCGUCGCCCUCCUAAGGAGCAGACUGCGGCUUCGAGUCCCGUACGGAACG, the yeast fitness is reported as ≤ 0.5. Variant GUUCCGUUGGCGUAAUGGUAACACGUCUCCCUCCUAAGGAGAAGACUGCGGAUUCGAGUCCCGUACGGAACG has a yeast fitness of 0.546. For GUUCCGUUGGCGUAAUGGUAACCCGUCUUCCUCCUAAGGAGAAGACUGAGGGUUCGAGUCUCGUACGGAACG, the yeast fitness was ≤ 0.5. Variant GUUCCGUUGGCGUAAUGGUAACCCGUCUCCCUCCUAAGGAAAAGCCUGCGGGUUCGAGUCCCGUCCGGAACG has a yeast fitness of 0.583. In the case of GUUCCGUUGGCGUAAUGGUAACCCGUCUCCCUCCUAAGGAGAAGACUGCGGGUUCGAGUCCCGUACGGAUCG, the yeast fitness is reported as 0.717. With GUUCCGUUGGCGUAAUGGUAACGAGUCUCCCUCCUAAGGAGCAGACUGCGGGUUCGAGUCCCGUACCGAUCG the yeast fitness was ≤ 0.5. For GUUCCGUUGGCGUAAUGGUAACACAUCUCCUUCCUAAGGAGAAGACUGCGGGUUCGAGUCCCGUACGGAACG, the yeast fitness was 0.652. Variant GUUCCGUUGGCGUAAUGGUAACCCGUCUCCCUCCUAAGGAGAAGACUGCAGGUUCGAGUCCCGUACGGAACG has a yeast fitness of 0.726. Variant GUUCCGUUGGCGUAAUGGUAACCCGUCUCGCUCCUAAGGAGAAGAUUGCGGGUUCGAGUCCCGUGCGGAUCG has a yeast fitness of 0.63. With GUUCCGUUGGCGUAAUGGUAACACGACUCCCUCCUAAGGAGAAGACUGCCGGCUCGAGUCCCGUACGGAACG the yeast fitness was ≤ 0.5. Work on GUUCCGUUGGCGUAAUGGUAACCCGUCUCCCUGCUAAGGAGUAGACUGCGGGUUCGAGUCCCGUACGGAACG yielded a yeast fitness of 0.556. For GUUCCGUUGGCGUAAUGGUAACCCGUCUCCCUCUUAAGGAGAAGACAGCGGGUUCGACUCCCGUACUGAACG, the yeast fitness was 0.533. For GUUCCGUUGGCGUAAUGGUAACCCGUCUCCCUCCUAAGCAGAAGACUGCGGGUUCGAGUCCCGUACGGAACG, the yeast fitness was 0.53. In the case of GUUCCGUUGGCGUAAUGGUAACCCGUCUCACUCCUAAGGAGAAGACUGCGGGUUCGAGUCCCGCACGGAACG, the yeast fitness is reported as ≤ 0.5. With GUUCCGUUGGCGUAAUGGUAACCCGUCUGCCUCCUAAGGAGAUGACUGCGGGUUCGAGUCCCGUACGGAACG the yeast fitness was ≤ 0.5. For GUUCCGUUGGCGUAAUGGUAACACGUCUCCCUCCUAAGGAGAAGACCGCGGGUUUGAGUCCCGUACGGCACG, the yeast fitness was ≤ 0.5. For GUUCCGUUGGCGUAAUGGUAACGAGUCUCCCUCCUAAGGAGCAGACAGCGGGUUCGAGUCCCCUACGGCACG, the yeast fitness was ≤ 0.5. For GUUCCGUUGGCGUAAUGGUAACCCGUCUCGCUCCUAAGCAGAAGACUGCGGGUUCGAGUCCCGUACGGAACG, the yeast fitness was 0.501. With GUUCCGUUGGCGUAAUGGUAACACGUCUCCCUCCUAAGGAGAAGACUGCGGGUUCGAGACCCGUACGGAACG the yeast fitness was 0.791. For GUUCCGUUGGCGUAAUGGUAACGAGUCUCCCUCCUAAGGAGCAGACUGCGGGUUCGAGUCCCGUACGGAACG, the yeast fitness was 0.713. For GUUCCGUUGGCGUAAUGGUAACCCGUCCUCCUCCUAAGGAGAAGACUGCGGGUUCGAGUCCCGUACGGCACG, the yeast fitness was ≤ 0.5. For GUUCCGUUGGCGUAAUGGUAACCCGUCUCCCUCCUAAGGACAAGACUGUGGGUUCGAGUCCCGUACGGAACG, the yeast fitness was ≤ 0.5. Work on GUUCCGUUGGCGUAAUGGUAACCCGUCUGCCUCCUAAGGAGAUGACUGCAGGUUCGAGUCCCGUCCGGAACG yielded a yeast fitness of 0.542. In the case of GUUCCGUUGGCGUAAUGGUAACCCGUCUGCCUCCUAAGGAGAAGACUGCGGGUUCGAGUCCCGUACUGCACG, the yeast fitness is reported as ≤ 0.5. For GUUCCGUUGGCGUAAUGGUAACGAGUCUCCCUCCUAAGGCGAAGACUGCGGGUUCGAGUCCCGUACGGCACG, the yeast fitness was ≤ 0.5. Work on GUUCCGUUGGCGUAAUGGUAACCCGUCUCCCUUCUAAGGAGAAGACUGCGGGUUCGUGUCCCGUACAGAACG yielded a yeast fitness of 0.512. In the case of GUUCCGUUGGCGUAAUGGUAACUCGUCUCCCACCUAAGGAGAAGACUGCGGGAUGGAGUCCCGUACGGAACG, the yeast fitness is reported as ≤ 0.5. In the case of GUUCCGUUGGCGUAAUGGUAACCCGUCUCCCUCCUAAGGAGCCGACUGCGGGUUCGAGUCCCGUACGGAACG, the yeast fitness is reported as 0.575. With GUUCCGUUGGCGUAAUGGUAACCCGUCUCCAUCCUUAGGAGAAGACUGCGGGUUCGAGUCCCGUACGGAACG the yeast fitness was ≤ 0.5. In the case of GUUCCGUUGGCGUAAUGGUAACGAGUCUCCCUCCUAAGGAGACGACUGCGGGUUCGAGUCCCGUACGGUACG, the yeast fitness is reported as ≤ 0.5. In the case of GUUCCGUUGGCGUAAUGGUAACGAGUCUCCCUCCUAAGGAGCAGACUGCGGGUUCGAGUCCCGCACGGAACG, the yeast fitness is reported as ≤ 0.5. With GUUCCGUUGGCGUAAUGGUAACCCGUCUCCCACCUAAGGAGAAGACUGCGGGUUCGAGUCUCGUACGGAACG the yeast fitness was ≤ 0.5. GUUCCGUUGGCGUAAUGGUAACACGUCUCCCUCCUAAGGAGAAGACUGCGGGUUCGAGUCCUGUCCGGAACG gave a yeast fitness of 0.582. For GUUCCGUUGGCGUAAUGGUAACGAGUCUCCCUCCUAAGGGGAAGACUGCGGGUUCGAGUCCCGUAUGGAACG, the yeast fitness was ≤ 0.5. In the case of GUUCCGUUGGCGUAAUGGUAACUCGUCUCCCUCCUAAGGAGAAGACUGGGGGUUCGAGUCCCGUACGGAUCG, the yeast fitness is reported as ≤ 0.5. In the case of GUUCCGUUGGCGUAAUGGUAACUCGUCUCCCUCCUAAGGAGAUGACUGCGGGUUGGAGUCCCGUACGGAACG, the yeast fitness is reported as ≤ 0.5. GUUCCGUUGGCGUAAUGGUAACGAGUCUCCCUCCUAAGGAGAAGACUGCGGGUUCGUGUCCCGUACGGAACG showed a yeast fitness of 0.681. For GUUCCGUUGGCGUAAUGGUAACCCGUCUCCCUCCUAUGGAGAAGAGUGCGGGUUCGAGUCCCGUACGGAACG, the yeast fitness was ≤ 0.5. GUUCCGUUGGCGUAAUGGUAACCCGUCUCCCUCCUAAGGAGAAGACUGCGGGUUCGAGCCCCGUACGGAACG gave a yeast fitness of 0.583. Work on GUUCCGUUGGCGUAAUGGUAACGAGUCUCCCUCCUCAGGAGAAGACUGCGGCUUCGAGUCCCGUAUGGAACG yielded a yeast fitness of 0.761. With GUUCCGUUGGCGUAAUGGUAACACGUCUCCCUCCUAAGGAGAAGACUGCGGGUACGAGUCCCGUACAGAACG the yeast fitness was ≤ 0.5. In the case of GUUCCGUUGGCGUAAUGGUAACCCGUCUCCCUCCUAAGGAGAAGUCUGCGGGUUCGAGUCCCGUCCGGAACG, the yeast fitness is reported as ≤ 0.5. In the case of GUUCCGUUGGCGUAAUGGUAACCCGUCUCCCUCCUAAGGAGAAGACUGAGGGUUCGAGCCCCGUACGGGACG, the yeast fitness is reported as ≤ 0.5. With GUUCCGUUGGCGUAAUGGUAACUGGUUUCCCUCCUAAGGAGAAGACUGCGGGUUCGAGUCCCGUACGGAACG the yeast fitness was ≤ 0.5. For GUUCCGUUGGCGUAAUGGUAACCCGUCUCCCUCCUAAGCAGAAGACUGCAGGUUCGAGUCCCGUACGCAACG, the yeast fitness was ≤ 0.5. Work on GUUCCGUUGGCGUAAUGGUAACACGUCCCCCUCCUAAGGAGAAGACUGCGGGUUCGAGCGCCGUACGGAACG yielded a yeast fitness of 0.649. In the case of GUUCCGUUGGCGUAAUGGUAACCCGUCUUCCUCCUAAGGAGAAAACUGCGGGUUCGAGUCCUGUACGGAACG, the yeast fitness is reported as ≤ 0.5. With GUUCCGUUGGCGUAAUGGUAACCCGUGUCCCUCCUAAGGAGAAGACUGCGGGUUCGAGUCUCGUACGGAACG the yeast fitness was ≤ 0.5. In the case of GUUCCGUUGGCGUAAUGGUAACUCGUCUCCCUCCUAAGGAGAAGACUGCGGGUUCGAGUCCCCUACGGAACG, the yeast fitness is reported as 0.623. With GUUCCGUUGGCGUAAUGGUAACCCGUCUCCCUCCUAAGGAGGAGACUGCGGGUUCGAGUCCCGUACGGGCCG the yeast fitness was ≤ 0.5. In the case of GUUCCGUUGGCGUAAUGGUAACCCGUCUCCUUCCUAAGGAGAAGACUAUGGGUUCGAGUCCCGUACGGAACG, the yeast fitness is reported as ≤ 0.5. With GUUCCGUUGGCGUAAUGGUAACCCGUCUCCCUCCUAAGGAGAAGACUGCGGGUUCGAGUCCCGUACGAAACG the yeast fitness was 0.719. GUUCCGUUGGCGUAAUGGUAACCCGUCUCCCUCCUAAGGAGAAGACUGCGGGUUCGAGUCCCGUACGUAACG showed a yeast fitness of 0.64. With GUUCCGUUGGCGUAAUGGUAACGAGUCUCCCUCCUAAGGUGAAGACUGUGGGUUCGAGUCCAGUAAGGAACG the yeast fitness was ≤ 0.5. In the case of GUUCCGUUGGCGUAAUGGUAACCCGUCUCCCUCCUCAGGAGAAGACUGCGGGUUCGAGUCCCGUACGGAACG, the yeast fitness is reported as ≤ 0.5. In the case of GUUCCGUUGGCGUAAUGGUAACCCGUCUCCCUCCUGAGGAGAAGACUGCGGGUUCGAGUCCCGUACGGAACG, the yeast fitness is reported as 0.625. For GUUCCGUUGGCGUAAUGGUAACCUGUCUCCCUCCUAAGGAGAAGAUCGCGGGUUCGAGUCCCGUACGGAACG, the yeast fitness was 0.684. For GUUCCGUUGGCGUAAUGGUAACCCGUCUCCCUCCUAAGGAGAAGACUGCGGGAUCGAGUCCCGUUCGGAACG, the yeast fitness was ≤ 0.5.
